Assay results taken from ChEMBL document CHEMBL3616399, “Design, synthesis, and structure-activity relationship studies of novel thienopyrrolidone derivatives with strong antifungal activity against Aspergillus fumigates” (Eur J Med Chem, 2015).
Converted amounts (≈) assume the structure as drawn.

Tests used:
Candida parapsilosis = assay: Antifungal activity against Candida parapsilosis 22019 after 24 hrs by serial dilution method; type: functional; conditions: Lodderomyces parapsilosis, 22019, 24 h
Summary of the method: (§1)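 MIC by broth serial dilution per NCCLS/CLSI (M27-A3 yeasts, M38-A2 filamentous) in 96-well plates; ATCC strains plus clinical isolates; C. parapsilosis 22019 run as quality-control strain in every assay. Compounds dissolved in DMSO, serially diluted in growth medium; incubation 35 °C; MIC read at 24 h (Candida), 48 h (A. fumigatus), 72 h (C. neoformans).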

Aspergillus fumigatus = assay: Antifungal activity against Aspergillus fumigatus 7544 after 48 hrs by serial dilution method; type: functional; conditions: Aspergillus fumigatus, 7544, 48 h; summary of the method: as §1
Cryptococcus neoformans = assay: Antifungal activity against Cryptococcus neoformans 32609 after 72 hrs by serial dilution method; type: functional; conditions: Cryptococcus neoformans, 32609, 72 h; summary of the method: as §1
Candida albicans [1] = assay: Antifungal activity against Candida albicans Y0109 after 24 hrs by serial dilution method; type: functional; conditions: Y0109, 24 h; summary of the method: as §1
Candida albicans [2] = assay: Antifungal activity against Candida albicans SC5314 after 24 hrs by serial dilution method; type: functional; conditions: SC5314, 24 h; summary of the method: as §1
Nakaseomyces glabratus = assay: Antifungal activity against Candida glabrata 537 after 24 hrs by serial dilution method; type: functional; conditions: Nakaseomyces glabratus, 537, 24 h; summary of the method: as §1
Liver microsome = assay: Intrinsic clearance in human liver microsomes assessed per mg of protein at 0.1 uM measured up to 60 mins by MS analysis; conditions: 1 h

Row | Structure (SMILES) | MIC (Candida parapsilosis) | MIC (Aspergillus fumigatus) | MIC (Cryptococcus neoformans) | MIC (Candida albicans [1]) | MIC (Candida albicans [2]) | MIC (Nakaseomyces glabratus) | CLH (Liver microsome)
1 | C[C@@H](N1Cc2cc(-c3ccncc3)sc2C1=O)[C@](O)(Cn1cncn1)c1ccc(F)cc1F | 0.0312 µg/mL (≈ 0.0668 µM) | 1 µg/mL (≈ 2.14 µM) | 0.0156 µg/mL (≈ 0.0334 µM) | 0.0312 µg/mL (≈ 0.0668 µM) | 0.0156 µg/mL (≈ 0.0334 µM) | 0.0625 µg/mL (≈ 0.134 µM) | 
2 | C[C@@H](N1Cc2cc(-c3ccc(F)cc3)sc2C1=O)[C@](O)(Cn1cncn1)c1ccc(F)cc1F | 0.0612 µg/mL (≈ 0.126 µM) | 4 µg/mL (≈ 8.26 µM) | 0.0625 µg/mL (≈ 0.129 µM) | 0.0312 µg/mL (≈ 0.0645 µM) | 0.0156 µg/mL (≈ 0.0322 µM) | 0.125 µg/mL (≈ 0.258 µM) | 
3 | Cc1cccc(-c2cc3c(s2)C(=O)N([C@H](C)[C@](O)(Cn2cncn2)c2ccc(F)cc2F)C3)c1 | 0.125 µg/mL (≈ 0.26 µM) | 4 µg/mL (≈ 8.32 µM) | 0.125 µg/mL (≈ 0.26 µM) | 0.0625 µg/mL (≈ 0.13 µM) | 0.0625 µg/mL (≈ 0.13 µM) | 0.0625 µg/mL (≈ 0.13 µM) | 
4 | C[C@@H](N1Cc2cc(-c3cncc(C#N)c3)sc2C1=O)[C@](O)(Cn1cncn1)c1ccc(F)cc1F | 0.0156 µg/mL (≈ 0.0317 µM) | 4 µg/mL (≈ 8.12 µM) | 0.0312 µg/mL (≈ 0.0635 µM) | 0.0312 µg/mL (≈ 0.0635 µM) | 0.0156 µg/mL (≈ 0.0317 µM) | 0.125 µg/mL (≈ 0.254 µM) | 
5 | C[C@@H](N1CCc2cc(-c3cncnc3)sc2C1)[C@](O)(Cn1cncn1)c1ccc(F)cc1F | 0.125 µg/mL (≈ 0.267 µM) | 32 µg/mL (≈ 68.3 µM) | 0.125 µg/mL (≈ 0.267 µM) | 0.125 µg/mL (≈ 0.267 µM) | 0.25 µg/mL (≈ 0.534 µM) | 1 µg/mL (≈ 2.13 µM) | 
6 | C[C@@H](n1cnc2cc(Cl)ccc2c1=O)[C@](O)(Cn1cncn1)c1ccc(F)cc1F [ALBACONAZOLE] | 0.0156 µg/mL (≈ 0.0361 µM) | 0.25 µg/mL (≈ 0.579 µM) | 0.0078 µg/mL (≈ 0.0181 µM) | 0.0156 µg/mL (≈ 0.0361 µM) | 0.0078 µg/mL (≈ 0.0181 µM) | 0.0156 µg/mL (≈ 0.0361 µM) | 
7 | C[C@@H](N1Cc2cc(-c3ccc(Cl)cc3)sc2C1=O)[C@](O)(Cn1cncn1)c1ccc(F)cc1F | 0.0625 µg/mL (≈ 0.125 µM) | 8 µg/mL (≈ 16 µM) | 0.0625 µg/mL (≈ 0.125 µM) | 0.0156 µg/mL (≈ 0.0311 µM) | 0.0156 µg/mL (≈ 0.0311 µM) | 0.0625 µg/mL (≈ 0.125 µM) | 
8 | C[C@@H](N1CCn2nc(-c3ccc(C#N)nc3)nc2C1)[C@](O)(Cn1cncn1)c1ccc(F)cc1F | 0.0156 µg/mL (≈ 0.0327 µM) | 2 µg/mL (≈ 4.19 µM) | 0.0625 µg/mL (≈ 0.131 µM) | 0.0156 µg/mL (≈ 0.0327 µM) | 0.0156 µg/mL (≈ 0.0327 µM) | 0.0156 µg/mL (≈ 0.0327 µM) | 
9 | C[C@@H](N1Cc2sc(-c3cncnc3)cc2C1=O)[C@](O)(Cn1cncn1)c1ccc(F)cc1F | 0.0156 µg/mL (≈ 0.0333 µM) | 32 µg/mL (≈ 68.3 µM) | 0.0078 µg/mL (≈ 0.0166 µM) | 0.0156 µg/mL (≈ 0.0333 µM) | 0.0156 µg/mL (≈ 0.0333 µM) | 0.0156 µg/mL (≈ 0.0333 µM) | 
10 | COc1cccc(-c2cc3c(s2)C(=O)N([C@H](C)[C@](O)(Cn2cncn2)c2ccc(F)cc2F)C3)c1 | 0.125 µg/mL (≈ 0.252 µM) | 8 µg/mL (≈ 16.1 µM) | 0.25 µg/mL (≈ 0.503 µM) | 0.0625 µg/mL (≈ 0.126 µM) | 0.0625 µg/mL (≈ 0.126 µM) | 0.125 µg/mL (≈ 0.252 µM) | 
11 | C[C@@H](N1Cc2sc(-c3ccccc3)cc2C1=O)[C@](O)(Cn1cncn1)c1ccc(F)cc1F | 0.0312 µg/mL (≈ 0.067 µM) | 32 µg/mL (≈ 68.6 µM) | 0.0625 µg/mL (≈ 0.134 µM) | 0.0312 µg/mL (≈ 0.067 µM) | 0.0156 µg/mL (≈ 0.0334 µM) | 0.0625 µg/mL (≈ 0.134 µM) | 
12 | C[C@@H](N1Cc2cc(-c3cccnc3)sc2C1=O)[C@](O)(Cn1cncn1)c1ccc(F)cc1F | 0.0312 µg/mL (≈ 0.0668 µM) | 4 µg/mL (≈ 8.56 µM) | 0.0312 µg/mL (≈ 0.0668 µM) | 0.0156 µg/mL (≈ 0.0334 µM) | 0.0156 µg/mL (≈ 0.0334 µM) | 0.125 µg/mL (≈ 0.267 µM) | 
13 | C[C@@H](N1Cc2cc(-c3cccc(F)c3)sc2C1=O)[C@](O)(Cn1cncn1)c1ccc(F)cc1F | 0.125 µg/mL (≈ 0.258 µM) | 4 µg/mL (≈ 8.26 µM) | 0.0625 µg/mL (≈ 0.129 µM) | 0.0625 µg/mL (≈ 0.129 µM) | 0.0156 µg/mL (≈ 0.0322 µM) | 0.125 µg/mL (≈ 0.258 µM) | 
14 | C[C@@H](N1Cc2sc(-c3cncc(F)c3)cc2C1=O)[C@](O)(Cn1cncn1)c1ccc(F)cc1F | 0.0156 µg/mL (≈ 0.0321 µM) | > 64 µg/mL | 0.0078 µg/mL (≈ 0.0161 µM) | 0.0156 µg/mL (≈ 0.0321 µM) | 0.0078 µg/mL (≈ 0.0161 µM) | 0.0625 µg/mL (≈ 0.129 µM) | 
15 | C[C@@H](N1Cc2cc(Br)sc2C1=O)[C@](O)(Cn1cncn1)c1ccc(F)cc1F | 0.0156 µg/mL (≈ 0.0332 µM) | 0.25 µg/mL (≈ 0.533 µM) | 0.0625 µg/mL (≈ 0.133 µM) | 0.0156 µg/mL (≈ 0.0332 µM) | 0.0156 µg/mL (≈ 0.0332 µM) | 0.0625 µg/mL (≈ 0.133 µM) | 5 µL/min/mg
16 | C[C@@H](c1ncncc1F)[C@](O)(Cn1cncn1)c1ccc(F)cc1F [VORICONAZOLE] | 0.0156 µg/mL (≈ 0.0447 µM) | 0.25 µg/mL (≈ 0.716 µM) | 0.0156 µg/mL (≈ 0.0447 µM) | 0.0156 µg/mL (≈ 0.0447 µM) | 0.0156 µg/mL (≈ 0.0447 µM) | 0.0156 µg/mL (≈ 0.0447 µM) | 
17 | COc1ncc(-c2cc3c(s2)C(=O)N([C@H](C)[C@](O)(Cn2cncn2)c2ccc(F)cc2F)C3)cn1 | 0.0625 µg/mL (≈ 0.125 µM) | 4 µg/mL (≈ 8.02 µM) | 0.0625 µg/mL (≈ 0.125 µM) | 0.0625 µg/mL (≈ 0.125 µM) | 0.0625 µg/mL (≈ 0.125 µM) | 0.25 µg/mL (≈ 0.501 µM) | 
18 | COc1ccc(-c2cc3c(s2)C(=O)N([C@H](C)[C@](O)(Cn2cncn2)c2ccc(F)cc2F)C3)cn1 | 0.0312 µg/mL (≈ 0.0628 µM) | 8 µg/mL (≈ 16.1 µM) | 0.0312 µg/mL (≈ 0.0628 µM) | 0.0312 µg/mL (≈ 0.0628 µM) | 0.0156 µg/mL (≈ 0.0314 µM) | 0.125 µg/mL (≈ 0.251 µM) | 
